The results in this text go back to ChEMBL document CHEMBL4706606, “Re-evaluating pretomanid analogues for Chagas disease: Hit-to-lead studies reveal both in vitro and in vivo trypanocidal efficacy” (Eur J Med Chem, 2020).

For orientation: IC50 means the concentration that gives 50% inhibition. As usually defined, the IC90 is the point of the concentration-response curve where the effect stands at 90%. As a reminder, the kinetic solubility is the concentration staying in solution when a stock, usually in DMSO, is diluted into the medium.

Data set [1] deals with Trypanosoma cruzi. Nature of the data set: Antitrypanosomal activity against Trypanosoma cruzi Tulahuen strain C2C4 amastigotes infected in rat L6 cells assessed as inhibition of parasite growth incubated for 96 hrs by chlorophenol red-fl-D-galactopyranoside based colorimetric analysis. The note with it: for IC50: Tulahuen strain C2C4, L6, 96 h; for IC90: Tulahuen strain C2C4, L6, time 96 hrs. Format: functional, organism-based. In outline: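 Tulahuen strain TcVI T. cruzi expressing β-galactosidase, grown in L6 rat skeletal myoblast host cells. IC50/IC90 growth inhibition. Each value is the mean of ≥2 independent determinations using fresh sample stock.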

The next data set concerns L6. Briefly: Cytotoxicity against rat L6 cells assessed as reduction in cell viability incubated for 72 hrs by alamar blue assay. The conditions noted are these: L6, 72 h. Format: ADME, cell-based.
Data set [2] in a line: Selectivity index, ratio of IC50 for cytotoxicity against rat L6 cells to IC50 for antitrypanosomal activity against Trypanosoma cruzi Tulahuen strain C2C4 amastigotes infected in rat L6 cells.
In data set [3] the test system is Trypanosoma cruzi. Nature of the data set: Antitrypanosomal activity against Trypanosoma cruzi Tulahuen strain C2C4 amastigotes infected in […] cells assessed as reduction in parasite growth incubated for 48 hrs by chlorophenol red-fl-D-galactopyranoside based colorimetric analysis. The conditions noted are these: for IC50: Tulahuen strain C2C4, NIH3T3, 48 h; for IC90: Tulahuen strain C2C4, NIH3T3, time 48 hrs. It is filed as functional, organism-based.

Data set [4] in a line: Cytotoxicity against rat 3T3 cells assessed as reduction in cell viability incubated for 72 hrs by alamar blue assay. The note with it: NIH3T3, 72 h. It is filed as ADME, cell-based.
The subject of data set [5] is Trypanosoma cruzi. Nature of the data set: Antitrypanosomal activity against Trypanosoma cruzi Tulahuen strain C2C4 amastigotes infected in […] cells assessed as reduction in parasite growth incubated for 48 hrs by chlorophenol red-fl-D-galactopyranoside based colorimetric analysis relative to control. It is filed as functional.
A short description of data set [6]: Inhibition of Trypanosoma cruzi Tulahuen C4 strain CYP51 expressed in Escherichia coli by fluorescence based assay.
Data set [7] is described as follows: Selectivity index, ratio of IC50 for cytotoxicity against rat 3T3 cells to IC50 for antitrypanosomal activity against Trypanosoma cruzi Tulahuen strain C2C4 amastigotes infected in rat 3T3 cells. The conditions noted are these: 3T3 cells.
The nature of data set [8]: Kinetic solubility of compound in water sonicated for 15 mins by HPLC analysis.
Data set [9] is described as follows: Metabolic stability in CD-1 mouse liver microsomes assessed as parent compound remaining incubated for 1 hr. It is filed as ADME, Microsome. In outline:
(§1)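 Pooled human or CD-1 mouse liver microsomes at 0.4 mg/mL microsomal protein. Percent parent remaining after 1 h incubation.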

Data set [10] can be described thus: Metabolic stability in human liver microsomes assessed as parent compound remaining incubated for 1 hr. It is filed as ADME, Microsome. The note with it: read-out: Stabilty. The essentials: as §1

≈ marks a conversion by molar mass, not a printed value.

On to `O=[N+]([O-])c1cn2c(n1)OC(COc1cnc(-c3ccc(OC(F)(F)F)cc3)cn1)CC2` (configuration not stated), for which, in the data set with Trypanosoma cruzi [1], the 50% inhibitory concentration (IC50) was determined as 0.21 µM and the IC90 came to 6.7 µM. In the data set with L6, the half-inhibitory concentration (IC50) was > 100 µM. In data set [2], the selectivity ratio is > 476.
As for `CSc1cnc2n1CC(C)(COc1ccc(OC(F)(F)F)cc1)O2` (configuration not stated), the IC50 in the data set on Trypanosoma cruzi [3] was 2 µM; in data set [4], > 73 µM; in data set [6] it was > 10 µM. The 90% effect concentration (IC90) in the data set with Trypanosoma cruzi [3] was found to be 16 µM. In the data set on Trypanosoma cruzi [5], the “%max” value came out at 93%. The selectivity ratio in [7] is > 37.
Turning to `O=[N+]([O-])c1cn2c(n1)SCC(OCc1ccc(OCc3ccccc3)cc1)C2` (configuration not stated), the IC50 with Trypanosoma cruzi [1] stood at 0.9 µM.
As to `O=[N+]([O-])c1cn2c(n1)OC(COc1cnc(-c3ccc(OC(F)(F)F)cc3)nc1)CC2` (configuration not stated), the values for the IC50 in the data set with Trypanosoma cruzi [1] and in the data set on L6 were 0.33 µM and 70 µM, respectively. The IC90 in the data set on Trypanosoma cruzi [1] was found to be 0.96 µM. Moreover, the selectivity ratio in data set [2] was 212.
For the compound `O=[N+]([O-])c1cn2c(n1)OC(COc1ccc(-c3ccc(OC(F)(F)F)cc3)nn1)CC2` (configuration not stated), in the data set on Trypanosoma cruzi [1], the IC50 came to 0.38 µM and the 90% effect concentration (IC90) amounted to 0.96 µM. Moreover, the IC50 with L6 amounted to 42 µM. For the same compound, the selectivity ratio in data set [2] came out at 111.
In data set [8], `CC1(COc2ccc(OC(F)(F)F)cc2)CCn2nc([N+](=O)[O-])nc2O1` (configuration not stated) had a kinetic solubility at 0.25 h of 9.5 µg/mL (≈ 25.4 µM). Moreover, the remaining at 1 h was determined as 92% in data set [9] and 91% in [10]. Besides, the half-inhibitory concentration (IC50) in the data set on Trypanosoma cruzi [3] was 0.22 µM; in [4], > 37 µM; in [6], > 10 µM. For the same compound, in the data set on Trypanosoma cruzi [3], the IC90 turned out to be 0.85 µM. Besides, the “%max” value with Trypanosoma cruzi [5] is on record as 96%. In addition, the selectivity ratio in data set [7] was > 168.
As to `O=[N+]([O-])c1cn2c(n1)OC(COc1ccc(-c3ccc(OC(F)(F)F)cc3)cn1)CC2` (configuration not stated), the IC50 in the data set on Trypanosoma cruzi [1] is 0.04 µM; in the data set with L6 it was > 100 µM. The IC90 in the data set with Trypanosoma cruzi [1] was found to be 0.18 µM. The selectivity ratio in data set [2] is > 2500.
Consider `CC1(COc2ccc(OC(F)(F)F)cc2)Cn2ccnc2O1` (configuration not stated), for which the figures for the IC50 (in the data set with Trypanosoma cruzi [3]; in data set [4]; in data set [6]) were 4.7 µM, > 73 µM and 0.16 µM, respectively. In the data set on Trypanosoma cruzi [3], the IC90 turned out to be 10 µM. The “%max” value in the data set with Trypanosoma cruzi [5] turned out to be 80%. In [7], the selectivity ratio was > 16.
Take `CC1(COc2ccc(OC(F)(F)F)cc2)Cn2cc([N+](=O)[O-])nc2O1` (racemic): the figures for the IC50 (in the data set on Trypanosoma cruzi [3]; in [4]; in data set [6]) were 0.95 µM, > 73 µM and > 10 µM, respectively. The IC90 in the data set with Trypanosoma cruzi [3] stood at 2.3 µM. For the same compound, in the data set on Trypanosoma cruzi [5], the “%max” value is reported as 68%.
For `CC1(COc2ccc(OC(F)(F)F)c(F)c2)CCn2cc([N+](=O)[O-])nc2O1` (configuration not stated), in the data set with Trypanosoma cruzi [1], the IC50 was determined as 0.56 µM and the IC90 was determined as 1.9 µM. In addition, the IC50 in the data set with L6 was 68 µM. In data set [8], this compound registered a solubility (kinetic) at 0.25 h of 0.95 µg/mL (≈ 2.43 µM).
As for `CC1(COc2ccc(OC(F)(F)F)cc2)Cn2c(Br)cnc2O1` (configuration not stated), the half-maximal inhibitory concentration (IC50) with Trypanosoma cruzi [3] is 1.7 µM; in [4] it was > 73 µM; in data set [6], 0.53 µM. In the data set on Trypanosoma cruzi [3], the IC90 amounted to 4.1 µM. For the same compound, the “%max” value in the data set on Trypanosoma cruzi [5] is on record as 87%. In addition, in data set [7], the selectivity ratio is > 43.
`O=[N+]([O-])c1cn2c(n1)OC[C@@H](OCc1ccc(-c3ccccc3)cc1)C2`: the IC50 in the data set on Trypanosoma cruzi [1] was determined as 60 µM.
As for `CC1(COc2ccc(OC(F)(F)F)cc2)Cn2nc([N+](=O)[O-])nc2O1` (configuration not stated), the IC50 with Trypanosoma cruzi [3] is 0.72 µM; in data set [4], > 73 µM; in data set [6], > 10 µM. The concentration for an effect of 90% (IC90) in the data set with Trypanosoma cruzi [3] is 2.1 µM. For the same compound, in the data set on Trypanosoma cruzi [5], the “%max” value came to 96%. The selectivity ratio in [7] is > 101.
As for `O=[N+]([O-])c1cn2c(n1)OC[C@@H](OCc1ccc(-c3ccc(OC(F)(F)F)cc3Cl)cc1)C2`, the figures for the IC50 with Trypanosoma cruzi [1] and in the data set on L6 were 5.7 µM and 19 µM, respectively. Also, the IC90 with Trypanosoma cruzi [1] was > 10 µM. In addition, the selectivity ratio in data set [2] came out at 3.3.
Consider `O=[N+]([O-])c1cn2c(n1)OC(COc1ccc(-c3ccc(F)cc3)nc1)CC2` (racemic), for which, in the data set on Trypanosoma cruzi [1], the concentration for half-maximal inhibition (IC50) stood at 0.17 µM and the IC90 turned out to be 0.56 µM.
For `O=[N+]([O-])c1cn2c(n1)OC[C@H](OCc1ccc(-c3ccc(OC(F)(F)F)cc3)cn1)C2`, the IC50 with Trypanosoma cruzi [1] is 0.049 µM; in the data set on L6, 51 µM; in the data set with Trypanosoma cruzi [3] it was 0.39 µM; in data set [4], > 73 µM; in [6], > 10 µM. For the same compound, the IC90 worked out at 0.31 µM in the data set on Trypanosoma cruzi [1] and 2.6 µM in the data set on Trypanosoma cruzi [3]. Besides, the “%max” value in the data set on Trypanosoma cruzi [5] turned out to be 80%.
Regarding `O=[N+]([O-])c1cn2c(n1)OC[C@@H](OCc1ccc(-c3ccc(C(F)(F)F)cc3Cl)cn1)C2`, in the data set with Trypanosoma cruzi [1], the IC50 is 4.8 µM and the IC90 is > 10 µM. Besides, the half-maximal inhibitory concentration (IC50) in the data set on L6 is 57 µM. Besides, the selectivity ratio in [2] amounted to 12.
On to `O=[N+]([O-])c1cn2c(n1)OCC(OCc1ccc(OCc3ccccc3)cc1)C2` (configuration not stated), for which the IC50 with Trypanosoma cruzi [1] came to 1.2 µM.
As for `O=[N+]([O-])c1cn2c(n1)OC(COc1ccc(-c3ccc(F)nc3)cc1)CC2` (configuration not stated), the IC50 was 0.018 µM in the data set on Trypanosoma cruzi [1]; > 100 µM with L6; 0.074 µM with Trypanosoma cruzi [3]; > 37 µM in data set [4]; > 10 µM in data set [6]. For the same compound, the IC90 turned out to be 0.044 µM in the data set on Trypanosoma cruzi [1] and 0.33 µM in the data set on Trypanosoma cruzi [3]. Further, the selectivity ratio in data set [2] was > 5560; in [7] it was > 500. Also, in the data set on Trypanosoma cruzi [5], the “%max” value came to 98%.
For the compound `O=[N+]([O-])c1cn2c(n1)OC(COc1ncc(-c3ccc(OC(F)(F)F)cc3)cn1)CC2` (configuration not stated), the IC50 worked out at 0.053 µM with Trypanosoma cruzi [1] and 19 µM in the data set on L6. Further, the IC90 in the data set with Trypanosoma cruzi [1] came to 0.33 µM. Also, the selectivity ratio in data set [2] was 358.
For `O=[N+]([O-])c1cn2c(n1)OC(COc1ccc(-c3ccc(OC(F)(F)F)cc3)nc1)CC2` (configuration not stated), the “%max” value in the data set on Trypanosoma cruzi [5] was determined as 100%.
Take `O=[N+]([O-])c1cn2c(n1)OC[C@H](OCc1ccc(-c3ccccc3)cc1)C2`: the IC50 with Trypanosoma cruzi [1] was 2.7 µM.
For the compound `CC1(COc2ccc(OC(F)(F)F)cc2)CCn2cc([N+](=O)[O-])nc2[S+]1[O-]` (configuration not stated), in the data set on Trypanosoma cruzi [1], the IC50 was found to be 1.6 µM and the concentration for an effect of 90% (IC90) amounted to 3.7 µM. The IC50 with L6 came out at 73 µM. In addition, the selectivity ratio in data set [2] came to 46.
In the same order, the values of `CC1(COc2ccc(OC(F)(F)F)cc2)CCn2cc([N+](=O)[O-])nc2S1` (configuration not stated) are 1.1 µM, 2.6 µM, > 100 µM and > 91.
On to `CC1(COc2ccc(OC(F)(F)F)cc2Cl)CCn2cc([N+](=O)[O-])nc2O1` (configuration not stated), for which, in the data set with Trypanosoma cruzi [1], the IC50 amounted to 0.46 µM and the 90% effect concentration (IC90) was 1.3 µM. Besides, the IC50 in the data set on L6 is > 100 µM. This compound also returned a solubility (kinetic) at 0.25 h in data set [8] of 0.61 µg/mL (≈ 1.5 µM).
In the case of `O=[N+]([O-])c1cn2c(n1)OC[C@H](OCC#Cc1ccc(OC(F)(F)F)cc1)C2`, the IC50 in the data set on Trypanosoma cruzi [3] is 0.19 µM; in data set [4], > 37 µM; in [6], > 10 µM. In the data set on Trypanosoma cruzi [3], the IC90 came out at 0.44 µM. Moreover, the “%max” value in the data set with Trypanosoma cruzi [5] was found to be 99%. Moreover, the selectivity ratio in data set [7] was > 195.
Consider `CC1(COc2ccc(OC(F)(F)F)c(Cl)c2)CCn2cc([N+](=O)[O-])nc2O1` (configuration not stated), for which, in the data set with Trypanosoma cruzi [1], the IC50 was 0.31 µM and the IC90 was found to be 6.5 µM. Besides, the IC50 with L6 stood at 53 µM. Besides, in data set [8], the kinetic solubility at 0.25 h came out at 0.5 µg/mL (≈ 1.23 µM).
